{"source": "ChEMBL document CHEMBL1126796", "about": "“2-(Alkylamino)nicotinic acid and analogs. Potent angiotensin II antagonists” (J Med Chem, 1993)", "key": {"[1]": {"test_system": "Rattus norvegicus", "test": "% decrease in blood pressure after 4 hours at a dose of 10 mg/kg in male rats by using Renal artery hypertensive model", "type": "functional", "outline": "(§1)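 Male Sprague-Dawley rats (300-350 g) were made hypertensive by renal artery ligation and used on day 6 or 7 after ligation. Arterial pressure was measured from an indwelling femoral artery catheter, with blood pressure and heart rate recorded on line. Read-out is % decrease in blood pressure at 4 h, ±SEM, with number of rats.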"}, "[2]": {"test_system": "Rattus norvegicus", "test": "% decrease in blood pressure after 4 hours at a dose of 10 mg/kg in male rats by using Furosemide-treated spontaneous hypertensive model", "type": "functional", "outline": "(§2)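 Male SHR, 20-24 weeks old, pretreated with furosemide 10 mg/kg sc at 22 and 4 h before the experiment; compound dosed orally. Arterial pressure was recorded from an indwelling femoral artery catheter with on-line blood pressure and heart rate analysis. Read-out is % fall in blood pressure at 4 h and at 24 h, ±SEM, with number of rats.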"}, "[3]": {"test_system": "Rattus norvegicus", "test": "% decrease in blood pressure after 24 hours at a dose of 10 mg/kg in male rats by using Furosemide-treated spontaneous hypertensive model", "type": "functional", "outline": "as §2"}, "[4]": {"test_system": "Rattus norvegicus", "test": "% decrease in blood pressure after 4 hours in male rats at a dose of 3 mg/kg by using Renal artery hypertensive model; IA means inactive", "type": "functional, organism-based", "set-up": "dose 3 mg/kg", "outline": "as §1"}, "[5]": {"test_system": "Rattus norvegicus", "test": "% decrease in blood pressure after 4 hours in male rats at a dose of 10 mg/kg by using Renal artery hypertensive model", "type": "functional", "outline": "as §1"}, "[6]": {"target": "T1, Type-1 angiotensin II receptor A (Rattus norvegicus, UniProt P25095)", "T1 sequence (P25095 whole entry)": "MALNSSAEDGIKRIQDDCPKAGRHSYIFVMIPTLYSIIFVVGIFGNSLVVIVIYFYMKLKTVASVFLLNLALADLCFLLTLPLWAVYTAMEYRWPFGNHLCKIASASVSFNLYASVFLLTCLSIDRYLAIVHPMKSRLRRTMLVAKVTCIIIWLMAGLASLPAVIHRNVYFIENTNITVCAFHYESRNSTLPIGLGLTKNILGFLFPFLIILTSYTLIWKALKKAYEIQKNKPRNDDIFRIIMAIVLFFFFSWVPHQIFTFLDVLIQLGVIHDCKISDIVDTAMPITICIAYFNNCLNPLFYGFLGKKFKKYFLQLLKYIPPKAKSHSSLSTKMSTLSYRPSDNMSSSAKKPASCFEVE", "test": "Binding affinity against angiotensin II receptor from rat liver", "outline": "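Rat liver membranes were incubated with [125I]-saralasin to measure angiotensin II type 1 receptor binding. Nonspecific binding was defined with 1 µM angiotensin.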"}, "[7]": {"test_system": "Rattus norvegicus", "test": "% decrease in blood pressure after 4 hours at a dose of 30 mg/kg in male rats by using Renal artery hypertensive model", "type": "functional", "outline": "as §1"}, "[8]": {"test_system": "Rattus norvegicus", "test": "% decrease in blood pressure after 24 hours at a dose of 1 mg/kg in male rats by using Furosemide-treated spontaneous hypertensive model", "type": "functional", "outline": "as §2"}, "[9]": {"test_system": "Rattus norvegicus", "test": "% decrease in blood pressure after 4 hours at a dose of 1 mg/kg in male rats by using Furosemide-treated spontaneous hypertensive model", "type": "functional", "outline": "as §2"}, "[10]": {"test_system": "Rattus norvegicus", "test": "% decrease in blood pressure after 4 hours at a dose of 0.3 mg/kg in male rats by using Renal artery hypertensive model; IA means inactive", "type": "functional, organism-based", "set-up": "dose 0.3 mg/kg", "outline": "as §1"}, "[11]": {"test_system": "Rattus norvegicus", "test": "% decrease in blood pressure after 4 hours at a dose of 0.3 mg/kg in male rats by using Renal artery hypertensive model", "type": "functional", "outline": "as §1"}, "[12]": {"test_system": "Rattus norvegicus", "test": "% decrease in blood pressure after 24 hours at a dose of 0.3 mg/kg in male rats by using Furosemide-treated spontaneous hypertensive model", "type": "functional", "outline": "as §2"}, "[13]": {"test_system": "Rattus norvegicus", "test": "% decrease in blood pressure after 24 hours at a dose of 0.1 mg/kg in male rats by using Furosemide-treated spontaneous hypertensive model", "type": "functional", "outline": "as §2"}, "[14]": {"test_system": "Rattus norvegicus", "test": "% decrease in blood pressure after 4 hours at a dose of 0.1 mg/kg in male rats by using Furosemide-treated spontaneous hypertensive model", "type": "functional", "outline": "as §2"}, "[15]": {"test_system": "Rattus norvegicus", "test": "% decrease in blood pressure after 4 hours at a dose of 0.3 mg/kg in male rats by using Furosemide-treated spontaneous hypertensive model", "type": "functional", "outline": "as §2"}, "[16]": {"test_system": "Rattus norvegicus", "test": "% decrease in blood pressure after 4 hours in male rats at a dose of 0.1 mg/kg by using Renal artery hypertensive model", "type": "functional", "outline": "as §1"}, "[17]": {"test_system": "Rattus norvegicus", "test": "% decrease in blood pressure after 4 hours in male rats at a dose of 3 mg/kg administered iv by using Renal artery hypertensive model; IA means inactive", "type": "functional, organism-based", "set-up": "dose 3 mg/kg", "outline": "as §1"}, "[18]": {"test_system": "Rattus norvegicus", "test": "% decrease in blood pressure after 4 hours at a dose of 3 mg/kg administered iv in male rats by using Renal artery hypertensive model; IA means inactive", "type": "functional, organism-based", "set-up": "dose 3 mg/kg", "outline": "as §1"}, "[19]": {"test_system": "Rattus norvegicus", "test": "% decrease in blood pressure after 4 hours at a dose of 1 mg/kg in male rats by using Furosemide-treated spontaneous hypertensive model; IA means inactive", "type": "functional, organism-based", "set-up": "dose 1 mg/kg", "outline": "as §2"}}, "note": "Activity calls are given as the source filed them. The rule behind the calls is not given here."}
{"compound": "CCCCc1nc(Cl)c(CO)n1Cc1ccc(-c2ccccc2-c2nnn[nH]2)cc1", "note": "[LOSARTAN]", "values": [{"measurement": "Decrease in blood pressure", "setting": "[1]", "result": 27, "unit": "%"}, {"measurement": "Decrease in blood pressure", "setting": "[2]", "result": 21, "unit": "%"}, {"measurement": "Decrease in blood pressure", "setting": "[3]", "result": 34, "unit": "%"}, {"measurement": "Decrease in blood pressure", "setting": "[4]", "result": "inactive"}]}
{"compound": "CCCN(Cc1ccc(-c2ccccc2-c2nn[nH]n2)cc1)c1nc(C)ncc1C(=O)O", "values": [{"measurement": "Decrease in blood pressure", "setting": "[5]", "result": 15, "unit": "%"}, {"measurement": "Ki", "setting": "[6]", "result": 2.78, "unit": "nM"}, {"measurement": "Decrease in blood pressure", "setting": "[7]", "result": 18, "unit": "%"}]}
{"compound": "CCCN(Cc1ccc(-c2ccccc2-c2nn[nH]n2)cc1)c1nc(F)ccc1C(=O)O", "values": [{"measurement": "Decrease in blood pressure", "setting": "[8]", "result": 36, "unit": "%"}, {"measurement": "Decrease in blood pressure", "setting": "[9]", "result": 15, "unit": "%"}]}
{"compound": "CCCN(Cc1ccc(-c2ccccc2-c2nn[nH]n2)cc1)c1ncccc1CO", "values": [{"measurement": "Decrease in blood pressure", "setting": "[10]", "result": "inactive"}]}
{"compound": "CCCCN(Cc1ccc(-c2ccccc2-c2nn[nH]n2)cc1)c1ncccc1C(=O)O", "values": [{"measurement": "Decrease in blood pressure", "setting": "[11]", "result": 45, "unit": "%"}, {"measurement": "Decrease in blood pressure", "setting": "[12]", "result": 40, "unit": "%"}, {"measurement": "Decrease in blood pressure", "setting": "[13]", "result": 22, "unit": "%"}, {"measurement": "Decrease in blood pressure", "setting": "[14]", "result": 5, "unit": "%"}, {"measurement": "Decrease in blood pressure", "setting": "[15]", "result": 14, "unit": "%"}, {"measurement": "Decrease in blood pressure", "setting": "[16]", "result": 16, "unit": "%"}]}
{"compound": "CCCN(Cc1ccc(-c2ccccc2-c2nn[nH]n2)cc1)c1ncccc1NS(=O)(=O)C(F)(F)F", "values": [{"measurement": "Decrease in blood pressure", "setting": "[11]", "result": 6, "unit": "%"}]}
{"compound": "CCCCN(Cc1ccc(-c2ccccc2-c2nn[nH]n2)cc1)c1nccnc1C(=O)O", "values": [{"measurement": "Decrease in blood pressure", "setting": "[8]", "result": 21, "unit": "%"}, {"measurement": "Decrease in blood pressure", "setting": "[9]", "result": 7, "unit": "%"}]}
{"compound": "CCc1ncc(C(=O)O)c(NCc2ccc(-c3ccccc3-c3nn[nH]n3)cc2)n1.Cl", "values": [{"measurement": "Decrease in blood pressure", "setting": "[17]", "result": "inactive"}, {"measurement": "Decrease in blood pressure", "setting": "[18]", "result": "inactive"}, {"measurement": "Ki", "setting": "[6]", "result": 68.1, "unit": "nM"}]}
{"compound": "CCCN(Cc1ccc(-c2ccccc2-c2nn[nH]n2)cc1)c1nc(C)cnc1C(=O)O", "values": [{"measurement": "Decrease in blood pressure", "setting": "[8]", "result": 18, "unit": "%"}, {"measurement": "Decrease in blood pressure", "setting": "[9]", "result": 2, "unit": "%"}]}
{"compound": "CCCN(Cc1ccc(-c2ccccc2-c2nn[nH]n2)cc1)c1ncccc1C(=O)OC", "values": [{"measurement": "Decrease in blood pressure", "setting": "[19]", "result": "inactive"}]}
